Results from ChEMBL document CHEMBL4765486, “Novel Nonsecosteroidal Vitamin D Receptor Modulator Combined with Gemcitabine Enhances Pancreatic Cancer Therapy through Remodeling of the Tumor Microenvironment” (J Med Chem, 2021).
Activity calls are given as the source filed them. How the calls were made is not given here.

Tests used:
[1] = target: T1, Vitamin D3 receptor (Homo sapiens) (UniProt P11473); assay: Binding affinity to VDR (unknown origin) at 1 uM by fluorescence polarization assay relative to calcipotriol
T1 sequence (whole entry): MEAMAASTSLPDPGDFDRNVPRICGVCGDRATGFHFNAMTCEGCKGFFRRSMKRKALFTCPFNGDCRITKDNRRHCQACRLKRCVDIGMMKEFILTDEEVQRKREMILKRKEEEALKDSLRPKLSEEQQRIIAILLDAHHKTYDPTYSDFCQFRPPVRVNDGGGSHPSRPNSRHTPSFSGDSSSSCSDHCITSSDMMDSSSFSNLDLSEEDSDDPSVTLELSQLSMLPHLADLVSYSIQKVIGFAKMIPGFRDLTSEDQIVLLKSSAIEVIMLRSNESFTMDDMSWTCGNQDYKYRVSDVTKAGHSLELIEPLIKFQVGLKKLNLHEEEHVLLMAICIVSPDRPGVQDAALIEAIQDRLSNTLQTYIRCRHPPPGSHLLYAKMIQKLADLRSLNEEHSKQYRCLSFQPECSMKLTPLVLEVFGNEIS
How it was run: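 PolarScreen VDR competitor fluorescence polarization assay with compounds at 1 μM in triplicate. Read-out used 535 nm excitation and 590 nm emission filters.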

[2] = tested on: LTC-14; assay: Inhibition of rat LTC-14 cells activation assessed decrease in TGF-beta1 induced collagen 1 protein expression at 0.5 uM incubated for 24 hrs by Western blot analysis; format: functional, cell-based
How it was run: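 LTC-14 cells were treated for 24 h with compound (0.5 μM) plus TGF-β1 (0.5 ng/mL in the text, 5 ng/mL in the methods). Lysates were run on 10% SDS-PAGE, transferred to PVDF and probed with rabbit anti-collagen I, with β-actin as reference. Bands were quantified by densitometry versus TGF-β1 alone.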

[3] = Cytotoxicity against rat LTC-14 cells assessed as reduction in cell proliferation incubated for 24 hrs by MTT assay; format: cell-based; conditions: LTC-14, 24 h
[4] = tested on: LTC-14; assay: Inhibition of rat LTC-14 cell activation assessed decrease in TGF-beta1 induced Colla1 mRNA expression at 0.5 uM incubated for 24 hrs by q-PCR analysis; format: functional
How it was run: (§1)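 Immortalized rat PSC line LTC-14, about 1×10^5 cells per well, was grown 24 h at 37 °C in 5% CO2. Cells then received compound (0.5 μM) plus TGF-β1 for 24 h; TGF-β1 is stated as 0.5 ng/mL in the text and 5 ng/mL in the methods. Col1a1 and Acta2 mRNA were measured by RT-qPCR. Mean ± SD versus TGF-β1 alone.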

[5] = tested on: LTC-14; assay: Inhibition of rat LTC-14 cells activation assessed decrease in TGF-beta1 induced Acta2 mRNA expression at 0.5 uM incubated for 24 hrs by q-PCR analysis; format: functional, cell-based; how it was run: as §1

RBA ([1]; filed as agonist) | RBA [1] | Structure (SMILES) | inhibition [2] | IC50 [3] | inhibition [4] | inhibition [5]
41% | – | CCN(CC)CCNC(=O)c1cc(C(CC)(CC)c2ccc(OCCCCC(O)(CC)CC)c(C)c2)cn1CC | Active | > 10 µM | Active | Active
– | 32% | CCN(CC)CCCNC(=O)c1cc(C(CC)(CC)c2ccc(OCCCCCC(O)(CC)CC)c(C)c2)cn1CC | Active | > 10 µM | Active | Active
71% | – | CCn1cc(C(CC)(CC)c2ccc(OCC(C)O)c(C)c2)cc1C(=O)NCCCN1CCOCC1 (stereo not given) | Active | > 10 µM | Active | Active
40% | – | CCN(CC)CCCNC(=O)c1cc(C(CC)(CC)c2ccc(OCC(O)C3CC3)c(C)c2)cn1CC (stereo not given) | Active | > 10 µM | Active | Active
71% | – | CCN(CC)CCNC(=O)c1ccc(C(CC)(CC)c2ccc(OCCCCC(O)(CC)CC)c(C)c2)n1CC | Active | > 10 µM | Active | Active
– | 38% | CCN(CC)CCNC(=O)c1ccc(C(CC)(CC)c2ccc(OCCCC(O)(CC)CC)c(C)c2)n1CC | Active | > 10 µM | Active | Active
54% | – | CCn1c(C(=O)NCCCN2CCN(C)CC2)ccc1C(CC)(CC)c1ccc(OCCC(C)(C)O)c(C)c1 | Active | > 10 µM | Active | Active
77% | – | CCn1c(C(=O)NCC2CCOCC2)ccc1C(CC)(CC)c1ccc(OCCC(C)(C)O)c(C)c1 | Active | > 10 µM | Active | Active
80% | – | CCN(CC)CCNC(=O)c1cc(C(CC)(CC)c2ccc(OCCC(O)(CC)CC)c(C)c2)cn1CC | Active | > 10 µM | Active | Active
70% | – | CCn1cc(C(CC)(CC)c2ccc(OCC(C)O)c(C)c2)cc1C(=O)NCCCN(CCO)CCO (stereo not given) | Active | > 10 µM | Active | Active
– | 30% | CCN(CC)CCCNC(=O)c1ccc(C(CC)(CC)c2ccc(OCC(C)O)c(C)c2)n1CC (stereo not given) | Active | > 10 µM | Active | Active
54% | – | CCCC(O)(CCC)CCOc1ccc(C(CC)(CC)c2ccc(C(=O)NCCCN(CC)CC)n2CC)cc1C | Active | > 10 µM | Active | Active
67% | – | CCN(CC)CCCNC(=O)c1cc(C(CC)(CC)c2ccc(OCCC(C)(C)O)c(C)c2)cn1CC | Active | > 10 µM | Active | Active
59% | – | CCN(CC)CCCNC(=O)c1cc(C(CC)(CC)c2ccc(OCC(O)c3ccccc3)c(C)c2)cn1CC (stereo not given) | Active | > 10 µM | Active | Active
78% | – | CCN(CC)CCCNC(=O)c1cc(C(CC)(CC)c2ccc(OCC(C)O)c(C)c2)cn1CC (stereo not given) | Active | > 10 µM | Active | Active
– | 18% | CCn1c(C(=O)NCCN2CCOCC2)ccc1C(CC)(CC)c1ccc(OCCC(C)(C)O)c(C)c1 | Active | > 10 µM | Active | Active
59% | – | CCn1c(C(=O)NCC2CCCO2)ccc1C(CC)(CC)c1ccc(OCCC(C)(C)O)c(C)c1 (stereo not given) | Active | > 10 µM | Active | Active
